Assays:
Hep 3B2 [1] = assay: Proliferative activity against human Hep3B cells assessed as cell viability at 0.1 uM after 4 days by cell counting method relative to control; type: functional; conditions: 96 h, read-out: Activity
In short: (§1)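 Hep3B kept in DMEM/10% FBS, 37°C, 5% CO2, then seeded at 1×10^5 cells/ml in medium containing compound (0.1–100 μM; DMSO-only control) in monolayer. Cells were checked daily by microscope for attachment and morphology, and counted after 4 days, in triplicate, in three independent experiments. Counts are given as % of the 0 μM group.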

Hep 3B2 [2] = assay: Proliferative activity against human Hep3B cells assessed as cell viability at 1 uM after 4 days by cell counting method relative to control; type: functional; conditions: 96 h, read-out: Activity; in short: as §1
Hep 3B2 [3] = assay: Proliferative activity against human Hep3B cells assessed as cell viability at 10 uM after 4 days by cell counting method relative to control; type: functional; conditions: 96 h, read-out: Activity; in short: as §1
Hep 3B2 [4] = assay: Proliferative activity against human Hep3B cells assessed as cell viability at 100 uM after 4 days by cell counting method relative to control; type: functional; conditions: 96 h, read-out: Activity; in short: as §1
Hep 3B2 [5] = assay: Proliferative activity against human Hep3B cells assessed as cell viability after 4 days by cell counting method; type: functional, cell-based; in short: as §1
Hep 3B2 [6] = assay: Cytoprotective activity against GOX-induced oxidative stress in human Hep3B cells assessed as cell survival at 0.1 uM treated for 5 hrs with 15 mU/ml GOX challenge by MTT assay (reference value: 41.51 +/- 1.39%); type: functional; conditions: read-out: Survival
Hep 3B2 [7] = assay: Cytoprotective activity against GOX-induced oxidative stress in human Hep3B cells assessed as cell survival at 100 uM treated for 5 hrs with 15 mU/ml GOX challenge by MTT assay (reference value: 41.51 +/- 1.39%); type: functional; conditions: read-out: Survival
Hep 3B2 [8] = assay: Cytoprotective activity against GOX-induced oxidative stress in human Hep3B cells assessed as cell survival at 1 uM treated for 5 hrs with 15 mU/ml GOX challenge by MTT assay (reference value: 41.51 +/- 1.39%); type: functional; conditions: read-out: Survival
Hep 3B2 [9] = assay: Cytoprotective activity against GOX-induced oxidative stress in human Hep3B cells assessed as cell survival at 10 uM treated for 5 hrs with 15 mU/ml GOX challenge by MTT assay (reference value: 41.51 +/- 1.39%); type: functional; conditions: read-out: Survival
NIH3T3 [10] = assay: Cytoprotective activity against GOX-induced oxidative stress in mouse NIH/3T3 cells assessed as cell survival at 0.1 uM treated for 5 hrs with 15 mU/ml GOX challenge by MTT assay (reference value: 42.71 +/- 2.10%); type: functional; conditions: NIH3T3, 5 h, read-out: Survival
Hep 3B2 [11] = assay: Cytoprotective activity against GOX-induced oxidative stress in human Hep3B cells assessed as increase in cell survival treated for 5 hrs with 15 mU/ml GOX challenge by MTT assay; type: functional, cell-based
In short: (§2)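 Cells plated at 7×10^4 per well; next day exposed for 5 h to compound (0.1–100 μM) with 15 mU/ml glucose oxidase in growth medium. Viability expressed relative to GOX-free cells; α-tocopherol positive control.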

NIH3T3 [12] = assay: Cytoprotective activity against GOX-induced oxidative stress in mouse NIH/3T3 cells assessed as cell survival at 1 uM treated for 5 hrs with 15 mU/ml GOX challenge by MTT assay (reference value: 42.71 +/- 2.10%); type: functional; conditions: NIH3T3, 5 h, read-out: Survival
NIH3T3 [13] = assay: Cytoprotective activity against GOX-induced oxidative stress in mouse NIH/3T3 cells assessed as cell survival at 10 uM treated for 5 hrs with 15 mU/ml GOX challenge by MTT assay (reference value: 42.71 +/- 2.10%); type: functional; conditions: NIH3T3, 5 h, read-out: Survival
NIH3T3 [14] = assay: Cytoprotective activity against GOX-induced oxidative stress in mouse NIH/3T3 cells assessed as cell survival at 100 uM treated for 5 hrs with 15 mU/ml GOX challenge by MTT assay (reference value: 42.71 +/- 2.10%); type: functional; conditions: NIH3T3, 5 h, read-out: Survival
NIH3T3 [15] = assay: Cytoprotective activity against GOX-induced oxidative stress in mouse NIH/3T3 cells assessed as increase in cell survival treated for 5 hrs with 15 mU/ml GOX challenge by MTT assay; type: functional, cell-based; in short: as §2
Hep 3B2 [16] = assay: Cytoprotective activity against GOX-induced cytotoxicity in human Hep3B cells assessed as LDH release at 0.1 uM treated for 5 hrs with 15 mU/ml GOX challenge by spectrophotometric method (reference value: 60.94 +/- 1.18%); type: functional
Hep 3B2 [17] = assay: Cytoprotective activity against GOX-induced cytotoxicity in human Hep3B cells assessed as LDH release at 1 uM treated for 5 hrs with 15 mU/ml GOX challenge by spectrophotometric method (reference value: 60.94 +/- 1.18%); type: functional
Hep 3B2 [18] = assay: Cytoprotective activity against GOX-induced cytotoxicity in human Hep3B cells assessed as LDH release at 10 uM treated for 5 hrs with 15 mU/ml GOX challenge by spectrophotometric method (reference value: 60.94 +/- 1.18%); type: functional
Hep 3B2 [19] = assay: Cytoprotective activity against GOX-induced cytotoxicity in human Hep3B cells assessed as LDH release at 100 uM treated for 5 hrs with 15 mU/ml GOX challenge by spectrophotometric method (reference value: 60.94 +/- 1.18%); type: functional
Hep 3B2 [20] = assay: Cytoprotective activity against GOX-induced cytotoxicity in human Hep3B cells assessed as decrease in LDH release treated for 5 hrs with 15 mU/ml GOX challenge by spectrophotometric method; type: functional, cell-based
NIH3T3 [21] = assay: Cytoprotective activity against GOX-induced cytotoxicity in mouse NIH/3T3 cells assessed as LDH release at 0.1 uM treated for 5 hrs with 15 mU/ml GOX challenge by spectrophotometric method (reference value: 63.34 +/- 1.85%); type: functional
NIH3T3 [22] = assay: Cytoprotective activity against GOX-induced cytotoxicity in mouse NIH/3T3 cells assessed as LDH release at 1 uM treated for 5 hrs with 15 mU/ml GOX challenge by spectrophotometric method (reference value: 63.34 +/- 1.85%); type: functional
NIH3T3 [23] = assay: Cytoprotective activity against GOX-induced cytotoxicity in mouse NIH/3T3 cells assessed as LDH release at 10 uM treated for 5 hrs with 15 mU/ml GOX challenge by spectrophotometric method (reference value: 63.34 +/- 1.85%); type: functional
NIH3T3 [24] = assay: Cytoprotective activity against GOX-induced cytotoxicity in mouse NIH/3T3 cells assessed as LDH release at 100 uM treated for 5 hrs with 15 mU/ml GOX challenge by spectrophotometric method (reference value: 63.34 +/- 1.85%); type: functional
NIH3T3 [25] = assay: Cytoprotective activity against GOX-induced cytotoxicity in mouse NIH/3T3 cells assessed as decrease in LDH release treated for 5 hrs with 15 mU/ml GOX challenge by spectrophotometric method; type: functional, cell-based
Hep 3B2 [26] = assay: Cytotoxicity against human Hep3B cells assessed as effect on cell attachment at 0.1 to 100 uM measured every day during 4 days incubation period by microscopic method; type: cell-based; conditions: hep 3b2, 96 h; in short: as §1
Hep 3B2 [27] = assay: Cytotoxicity against human Hep3B cells assessed as effect on cell morphology at 0.1 to 100 uM measured every day during 4 days incubation period by microscopic method; type: cell-based; conditions: hep 3b2, 96 h; in short: as §1

SMILES	viability at 0.1 µM (Hep 3B2 [6]) [%]	viability at 100 µM (Hep 3B2 [7]) [%]	viability at 1 µM (Hep 3B2 [8]) [%]	viability at 10 µM (Hep 3B2 [9]) [%]	viability at 0.1 µM (NIH3T3 [10]) [%]	Activity (Hep 3B2 [11])	viability at 1 µM (NIH3T3 [12]) [%]	viability at 10 µM (NIH3T3 [13]) [%]	viability at 100 µM (NIH3T3 [14]) [%]	Activity (NIH3T3 [15])	Activity (Hep 3B2 [16]) [%]	Activity (Hep 3B2 [17]) [%]	Activity (Hep 3B2 [18]) [%]	Activity (Hep 3B2 [19]) [%]	Activity (Hep 3B2 [20])	Activity (NIH3T3 [21]) [%]	Activity (NIH3T3 [22]) [%]	Activity (NIH3T3 [23]) [%]	Activity (NIH3T3 [24]) [%]	Activity (NIH3T3 [25])	other results
O=C(CCc1ccc(O)cc1)c1ccc(O)cc1O [DAVIDIGENIN]	59.3	104	83.4	94.9	60.6	Dose-dependent effect	84	113	123	Dose-dependent effect	22.37	18.61	11.83	4.16	Dose-dependent effect	24.04	15.74	12.69	3.1	Dose-dependent effect	viability at 0.1 µM (Hep 3B2 [1]): 104%; viability at 1 µM (Hep 3B2 [2]): 106%; viability at 10 µM (Hep 3B2 [3]): 116%; viability at 100 µM (Hep 3B2 [4]): 140%; Activity (Hep 3B2 [5]): Dose-dependent effect; Activity (Hep 3B2 [26]): Non-Toxic; Activity (Hep 3B2 [27]): Non-Toxic
CC(C)C(=O)O[C@@H]1Cc2c(ccc3ccc(=O)oc23)OC1(C)C	44.8	82.3	56.1	66.5	45.7	Dose-dependent effect	55.6	67.4	83.1	Dose-dependent effect	28.99	23.78	18.04	7.64	Dose-dependent effect	31.31	25.89	19.53	8.13	Dose-dependent effect	viability at 0.1 µM (Hep 3B2 [1]): 100%; viability at 1 µM (Hep 3B2 [2]): 101%; viability at 10 µM (Hep 3B2 [3]): 110%; viability at 100 µM (Hep 3B2 [4]): 147%; Activity (Hep 3B2 [5]): Dose-dependent effect; Activity (Hep 3B2 [26]): Non-Toxic; Activity (Hep 3B2 [27]): Non-Toxic
C/C=C(/C)C(=O)O[C@@H]1c2c(ccc3ccc(=O)oc23)OC(C)(C)[C@@H]1O[C@@H]1O[C@H](CO)[C@@H](O)[C@H](O)[C@H]1O	59.2	91.2	65.3	76.9	58.6	Dose-dependent effect	64.5	75.8	93.8	Dose-dependent effect	28.01	19.57	10.28	6.16	Dose-dependent effect	29.9	21.12	9.25	5.75	Dose-dependent effect	viability at 0.1 µM (Hep 3B2 [1]): 101%; viability at 1 µM (Hep 3B2 [2]): 102%; viability at 10 µM (Hep 3B2 [3]): 113%; viability at 100 µM (Hep 3B2 [4]): 114%; Activity (Hep 3B2 [5]): Dose-dependent effect; Activity (Hep 3B2 [26]): Non-Toxic; Activity (Hep 3B2 [27]): Non-Toxic
C/C(=C\Cc1c(O)ccc(C(=O)/C=C/c2ccc(O)cc2)c1O)CCC(=O)O	44.3	74.1	45.5	57.1	43.2	Dose-dependent effect	44.7	57.8	74.5	Dose-dependent effect	30.97	20.34	16.93	7.6	Dose-dependent effect	36.37	20.71	18.78	6.96	Dose-dependent effect	viability at 0.1 µM (Hep 3B2 [1]): 100%; viability at 1 µM (Hep 3B2 [2]): 100%; viability at 10 µM (Hep 3B2 [3]): 107%; viability at 100 µM (Hep 3B2 [4]): 115%; Activity (Hep 3B2 [5]): Dose-dependent effect; Activity (Hep 3B2 [26]): Non-Toxic; Activity (Hep 3B2 [27]): Non-Toxic
Cc1c(C)c2c(c(C)c1O)CC[C@@](C)(CCC[C@H](C)CCC[C@H](C)CCCC(C)C)O2 [ALPHA-TOCOPHEROL]	62.2	79.6	66.8	70.7	61.2	Dose-dependent effect	65.8	69.1	77.9	Dose-dependent effect	25.13	21.14	18.89	13	Dose-dependent effect	26.51	22.37	15.02	10.51	Dose-dependent effect	
CC(C)=CCCC(C)(O)C1Cc2c(O)ccc(C(=O)/C=C/c3ccc(O)cc3)c2O1 (stereo not given)	42.9	76	49	62.1	43.5	Dose-dependent effect	44.4	57.5	77.8	Dose-dependent effect	25.13	19.53	19.08	8.14	Dose-dependent effect	27.7	21.87	15	12.35	Dose-dependent effect	viability at 0.1 µM (Hep 3B2 [1]): 100%; viability at 1 µM (Hep 3B2 [2]): 102%; viability at 10 µM (Hep 3B2 [3]): 104%; viability at 100 µM (Hep 3B2 [4]): 113%; Activity (Hep 3B2 [5]): Dose-dependent effect; Activity (Hep 3B2 [26]): Non-Toxic; Activity (Hep 3B2 [27]): Non-Toxic

— ChEMBL document CHEMBL4020804, “Minor phenolics from Angelica keiskei and their proliferative effects on Hep3B cells” (Bioorg Med Chem Lett, 2017)
